Screening results as filed in PubChem.
The sample as a whole holds a higher share of hits than the screen did.
Lmaj promast = inhibitors of Leishmania major promastigote growth; inhibition, % at 10 µM; 9% of 200,000 active; Leishmania major promastigotes, resazurin fluorescence viability; AID 1063;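 further: promastigotes grown with compound for 44 hours at 28 °C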
Diaph inh CS = inhibits diaphorase or chemically oxidizes, flagging diaphorase assay artifacts; diaphorase resazurin-to-resorufin fluorescence, NADH, 16 min; bacterial (C. kluyveri) enzyme, not human; inhibition, % at 20 µM; 0.69% of 190,000 active;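 active means primary screen inhibition at 20 µM above a set limit, cut at about 50% in these data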;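 further: plate controls were DMSO with full reaction for no effect and wells lacking NADH for full effect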
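Assay system: diaphorase enzyme from Clostridium kluyveri. Quantity: enzyme working solution with 0.14 U/mL diaphorase. Schedule: reaction incubation of 16 min at room temperature. Technique: resorufin fluorescence, excitation 544 nm, emission 590 nm. Controls: No-NADH positive control and DMSO neutral control.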
Diaph act CS = activates diaphorase or chemically reduces, flagging diaphorase assay artifacts; Diaphorase/resazurin coupled assay, resorufin fluorescence, 16 min; stronger effect = higher value; 1 = vehicle wells, 0 = NADH-free wells; activation factor at 20 µM; 0.005% of 190,000 active; AID 1229;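 active means diaphorase activity raised at least twofold by the compound at 20 µM; inactive means activation factor below 2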
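Material: purified diaphorase enzyme from Clostridium kluyveri; Also added: 0.114 mM NADH and 0.1 mM resazurin, final amounts; Doses: single compound dose of 20 µM, 1% DMSO final; Times: 16 min enzyme reaction, ambient temperature; Detection: resorufin fluorescence, excitation 544 nm, emission 590 nm; Measure: increased resorufin signal from activators or reducing compounds.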
PfGluPho inh = PfG6PD (Plasmodium falciparum) enzyme inhibition. PfGluPho enzyme, NADPH resazurin-diaphorase fluorescence. inhibition, % at 20 µM. 0.78% of 350,000 active;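 active means inhibition reaching at least a set limit at 20 µM in the primary screen, cut at about 59% in these data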;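 further: 0% = DMSO wells with substrate and 100% = DMSO wells lacking glucose-6-phosphate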
Redox H2O2 prof = compounds producing H2O2 with reducing agent – biochemical, NIH compound library profiling, artefact control for MLSCN library redox annotation, primary screen; 0.03% of 200,000 active; DTT-dependent redox cycling H2O2, phenol red/HRP absorbance; 100% = 100 µM peroxide control, 0% = buffer; activation, % at 10 µM; AID 878;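 active means activation of at least 50% relative to the plate's high and low controls in the primary single-dose screen; inactive means activation below 50%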;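 further: compound incubated with DTT at 0.8 mM final as the reducing agent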
G6PDH counter = L. mesenteroides G6PDH inhibition counter-screen | Purified L. mesenteroides G6PDH, diaphorase/resazurin coupled fluorescence, 45 min | inhibition, % at 5 µM | 0.12% of 200,000 active | AID 1020
PfG6PD confirm = confirmation of Plasmodium falciparum G6PD inhibitors | shares compounds with PfGluPho inh | recombinant PfGluPho, NADPH-diaphorase-resazurin fluorescence | 34% of 2,400 active | inhibition, % at 20 µM;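 active means inhibition of at least 50% at 20 µM in any single replicate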;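 further: 0% = DMSO with substrate and 100% = DMSO lacking glucose-6-phosphate substrate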
Diaph ctr 10uM = diaphorase inhibition or oxidation at 10 uM NADPH; shares compounds with PfGluPho inh; diaphorase-coupled resazurin reduction, fluorescence, NADPH 10 uM; inhibition, % at 20 µM; 39% of 820 active; AID 504862;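 active means average inhibition reaching 50% or more with the compound at 20 µM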;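 further: resorufin red fluorescence formed as diaphorase reduces resazurin using NADPH; 0% = DMSO with enzyme and 100% = DMSO without enzyme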
Diaph ctr 30uM = inhibits diaphorase or oxidizes, flagging false PfG6PD hits | Diaphorase/resazurin coupled assay, resorufin fluorescence, 30 uM NADPH | inhibition, % at 20 µM | shares compounds with PfGluPho inh | 29% of 820 active;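 active means inhibition averaging 50% or more, tested at 20 µM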;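 further: 0% = DMSO with enzyme and 100% = DMSO wells lacking diaphorase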
Numbers without * were called inactive; . = no result given. Unless noted, no stated cut-off is given here; in the data, active means inhibition above about 50%; inactive means the rest.

SMILES	Lmaj promast	Diaph inh CS	Diaph act CS	PfGluPho inh	Redox H2O2 prof	G6PDH counter	PfG6PD confirm	Diaph ctr 10uM	Diaph ctr 30uM
COc1ccccc1-n1c(SCC(=O)O)nc2c(sc(=S)n2-c2ccc(C)c(C)c2)c1=O	.	.	.	30	.	.	.	.	.
CCNC(=S)N(CCc1c(C)[nH]c2ccc(C)cc12)Cc1cccnc1	.	.	.	4	.	.	.	.	.
Cn1c(CS/C(N)=N/N=C/c2ccccc2)c(Br)c(=O)n1-c1ccccc1	5	12	0.9	64*	1	-5	16	.	.
Cc1ccc(C2=NS(=O)(=O)N(C)C(C(=O)N3CCOCC3)=C2)cc1	.	.	.	3	.	.	.	.	.
CCn1c(C)nc2cc(C(=O)N/N=C/c3ccc(O)c(O)c3O)ccc21	-11	75*	0.2	85*	0	23	90*	86*	89*
O=C1c2ccccc2NC(c2ccco2)N1O (stereo not given)	2	7	0.9	-27	1	10	.	.	.
CCOc1ccc(NC(=O)Cn2sc3nc(C)cc(C)c3c2=O)cc1	.	.	.	104*	.	.	90*	-30	-21
Cc1ccc(-n2nnnc2C(Cl)(Cl)c2nnnn2-c2ccc(C)cc2)cc1	9	29	0.7	72*	-4	0	43	.	.
Cc1ccc(C(=O)Nc2ccc(Br)c(C(F)(F)F)c2)cc1	9	16	0.8	69*	2	0	9	.	.
O=C(NCCCN1CCOCC1)c1ccccc1	-5	18	0.8	-6	0	-5	.	.	.
COc1cc(C(=O)Nc2nc(C)c(Cc3ccc4c(c3)OCO4)s2)cc(OC)c1OC	18	16	0.8	62*	0	4	34	.	.
O=C(O)CSc1cc(NS(=O)(=O)c2cccc([N+](=O)[O-])c2)c2ccccc2c1O	.	.	.	106*	.	.	89*	51*	41
COc1ccnc2c1c(=O)n(Cc1ccc(Cl)cc1)c(=O)n2C	.	.	.	-21	.	.	.	.	.
COc1ccc(S(=O)(=O)Nc2c(C(=O)O)[nH]c3ccc(OC)cc23)c(OC)c1	.	.	.	67*	.	.	4	.	.
O=C(c1ccco1)N1CC2(CC(c3ccc(Cl)cc3)=NO2)CN1Cc1ccc(Br)cc1 (stereo not given)	.	.	.	22	.	.	.	.	.
Cc1nnc(SCC(=O)c2cc(C)n(-c3ccc4c(c3)OCO4)c2C)s1	61*	28	0.7	98*	-3	4	69*	56*	42
O=C(CCSCCC(=O)NN=Cc1cccc(Cl)c1)NN=Cc1cccc(Cl)c1	.	.	.	86*	.	.	88*	79*	66*
Cc1cccc(NC(=O)c2cc(NC(=O)C3CCCCC3C(=O)O)ccc2N2CCCCC2)c1 (stereo not given)	-2	15	0.8	3	0	3	.	.	.
Cc1cccc(C2(c3cccc(C)c3)CC2C(=O)Nc2ccc([N+](=O)[O-])cc2O)c1 (stereo not given)	99*	30	0.7	113*	0	19	60*	55*	38
O=C(CSc1ccc(Cl)cc1)N/N=C/c1cccnc1	4	6	0.9	63*	0	4	36	.	.
CCc1ccc(C2CC(=O)N3CN(c4ccccc4)CSC3=C2C#N)cc1 (stereo not given)	7	55*	0.5	78*	-3	19	9	.	.
O=C(O)c1ccc2nc(-c3ccccc3)c(-c3ccccc3)nc2c1	29	18	0.8	8	0	1	.	.	.
Cc1ccc(-c2cc(-c3ccc(Cl)cc3)c(C#N)c(N)n2)o1	13	6	0.9	96*	1	8	1	.	.
COc1ccccc1-c1nnc(SCC(=O)Nc2cccnc2Cl)n1C	.	.	.	2	.	.	.	.	.
CCCCn1c(N)c(N(C)C(=O)C2CC(=O)N(Cc3ccco3)C2)c(=O)[nH]c1=O (stereo not given)	.	.	.	-19	.	.	.	.	.
SMILES	Lmaj promast	Diaph inh CS	Diaph act CS	PfGluPho inh	Redox H2O2 prof	G6PDH counter	PfG6PD confirm	Diaph ctr 10uM	Diaph ctr 30uM
CCOC(=O)C1=C(C)NC2(O)c3ccccc3C(=O)C12O (stereo not given)	-7	9	0.9	16	2	6	.	.	.
CCc1[nH]c(=S)c(C#N)c2c1CCCC2	-7	18	0.8	66*	0	2	41	.	.
O=C(O)COc1ccc(/C=N/Nc2nc(Nc3ccccc3)nc(N3CCCCC3)n2)cc1	-6	3	1	-16	0	-1	.	.	.
Clc1cccc(OCCCN2CCCC2)c1Cl	1	8	0.9	-22	0	1	.	.	.
Cc1cc(C)cc(-n2c(SCC(=O)NCc3ccc4c(c3)OCO4)nc3ccccc3c2=O)c1	15	15	0.9	5	0	-9	.	.	.
CN=c1scc(C)n1/N=C/c1ccc(O)cc1	0	14	0.9	-2	1	9	.	.	.
O=C1C=C(c2n[nH]nc2-c2ccccc2)C[C@@H](c2ccc(F)cc2)C1	.	.	.	15	.	.	.	.	.
Cc1ccc(Cc2c(-c3ccc(Cl)cc3)nc3cc(C)ccn23)cc1	.	.	.	96*	.	.	3	.	.
Brc1ccc(C2C3=C(Nc4ncnn42)c2ccccc2OC3c2ccncc2)cc1 (stereo not given)	75*	16	0.8	83*	0	6	54*	52*	57*
COc1ccc(N2CSC3=C(C#N)C(c4cc(OC)c(OC)cc4OC)CC(=O)N3C2)c(OC)c1 (stereo not given)	12	66*	0.3	102*	-1	44	74*	6	7
CCS(=O)(=O)c1cc([N+](=O)[O-])c(Sc2ccccc2NC(C)=O)s1	.	.	.	62*	.	.	-8	.	.
Cc1ccc(S(=O)c2ccc([N+](=O)[O-])c3nonc23)cc1 (stereo not given)	.	.	.	117*	.	.	103*	11	11
CCCCSc1nnc([C@H](C)NC(=O)OC(C)(C)C)o1	21	6	0.9	-5	2	8	.	.	.
COc1cc(-c2cc(=O)c3c(O)c(OC)c(OC)c(O)c3o2)ccc1O	-14	66*	0.3	88*	0	20	82*	46	25
CCCCCCCCn1c(=O)c(C(=O)OC)c(N)c2ccccc21	.	.	.	-2	.	.	.	.	.
CC1CCC(C(C)C)C(OC(=O)Cn2c(-c3ccc(Cl)cc3)[n+](C)c3ccccc32)C1 (stereo not given)	.	.	.	1	.	.	.	.	.
COC1CC(C)C(OC)c2cc(O)cc(c2O)NC(=O)C(C)=CC=CC(C)C(OC(N)=O)C(C)=CC(C)C1OC (stereo not given)	.	.	.	105*	.	.	106*	82*	82*
CCN(CC)C(=O)CSc1nc2c(sc(=S)n2-c2ccccc2)c(=O)n1-c1ccc(OC)cc1OC	.	.	.	79*	.	.	39	.	.
Cc1ccc(-c2cc(-c3ccc(C)o3)nc(N)c2C#N)cc1	28	22	0.8	60*	-6	-2	-19	.	.
Cc1nc2scc(-c3ccccc3)c2c(=O)n1N=C1C=CC(=O)C=C1	36	.	.	113*	1	15	111*	95*	89*
C/C(=N/N=C1/NC(=O)CC(C(=O)O)S1)c1ccccc1 (stereo not given)	-5	5	1	-19	0	-9	.	.	.
